Our source for the IC50 values is ChEMBL document CHEMBL1147458, “Lead identification of a potent benzopyranone selective estrogen receptor modulator” (Bioorg Med Chem Lett, 2004).

The subject of one experiment is MCF7. Put plainly: Antiproliferative activity against MCF-7 cell line. Format: functional, cell-based. The note with it: Homo sapiens.
The test system of a further experiment is U2OS. Kind of experiment: Ability to inhibit release of interleukin-6 from U2OS cell lines transfected with estrogen receptor alpha. Format: functional, cell-based. The note with it: Homo sapiens. A digest of the protocol: (§1)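 Estrogen-receptor-negative osteosarcoma U2OS cells, transfected with ER-α, were screened for inhibition of IL-6 cytokine release.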

Experiment [1] is described as follows: Concentration required for inhibition of Interleukin-6 in U20S cells was determined. Format: cell-based. A digest of the protocol: as §1

For the compound `O=c1oc2cc(O)ccc2c(-c2ccc(OCCCN3CCCCC3)cc2)c1-c1ccccc1`, the IC50 (commonly the point on the concentration scale where inhibition reaches its midpoint) in the experiment on MCF7 was found to be 335 nM; with U2OS it was 355 nM. In the case of `O=c1oc2cc(O)ccc2c(-c2cccc(OCCCN3CCCCC3)c2)c1-c1ccccc1`, the IC50 with MCF7 amounted to 9.5 nM; in the experiment on U2OS, 1.5 nM.

In the case of `O=c1oc2cc(O)ccc2c(Cc2ccc(OCCN3CCCCC3)cc2)c1-c1ccccc1`, the IC50 was 7.7 nM in the experiment on MCF7 and 0.38 nM with U2OS. The like results for `O=c1oc2cc(O)ccc2c(Cc2ccc(OCCCN3CCCCC3)cc2)c1-c1ccccc1` were, in that order, 18 nM and 4.4 nM. `O=c1oc2cc(O)ccc2c(-c2cccc(OCCCCCN3CCCCC3)c2)c1-c1ccccc1`: the results for the IC50 with MCF7 and with U2OS were 15 nM and 11 nM, respectively.

For the compound `O=C(c1ccc(OCCN2CCCCC2)cc1)c1c(-c2ccc(O)cc2)sc2cc(O)ccc12` [RALOXIFENE], the results for the 50% inhibitory concentration (IC50) with MCF7 and in the experiment on U2OS were 4.9 nM and 3.1 nM, respectively.

As to `O=c1oc2cc(O)ccc2c(-c2cccc(OCCN3CCCCC3)c2)c1-c1ccccc1`, the IC50 was 85 nM with MCF7 and 12 nM with U2OS. `O=c1oc2cc(O)ccc2c(-c2cccc(OCCCCN3CCCCC3)c2)c1-c1ccccc1`: the values for the IC50 in the experiment with MCF7 and in the experiment with U2OS were 12 nM and 3.2 nM, respectively. Taken in the same sequence, the figures for `O=c1oc2cc(O)ccc2c(Cc2ccc(OCCCCN3CCCCC3)cc2)c1-c1ccccc1` were 13 nM and 5 nM. Consider `O=c1oc2cc(O)ccc2c(-c2ccc(OCCCCCN3CCCCC3)cc2)c1-c1ccccc1`, for which the values for the 50% inhibitory concentration (IC50) in the experiment on MCF7 and in the experiment on U2OS were 335 nM and 114 nM, respectively. In the case of `O=c1oc2cc(O)ccc2c(-c2ccc(OCCCCCCN3CCCCC3)cc2)c1-c1ccccc1`, the IC50 with MCF7 was 720 nM; in the experiment with U2OS, 145 nM.

On to `O=c1oc2cc(O)ccc2c(-c2ccc(OCCN3CCCCC3)cc2)c1-c1ccccc1`, for which the IC50 was found to be 425 nM in the experiment with MCF7 and 505 nM with U2OS. Consider `O=c1oc2cc(O)ccc2c(-c2ccc(OCCCCN3CCCCC3)cc2)c1-c1ccccc1`, for which the half-inhibitory concentration (IC50) in the experiment on MCF7 is 134 nM; in the experiment on U2OS it was 69 nM. `CCCc1c(Cc2c(F)cccc2Cl)c(=O)oc2cc(O)ccc12` had a 50% inhibitory concentration (IC50) in experiment [1] of 300 nM. As to `CC/C(=C(\c1ccc(O)cc1)c1ccc(OCCN(C)C)cc1)c1ccccc1`, the values for the IC50 in the experiment on MCF7 and in the experiment on U2OS were 24 nM and 1.9 nM, respectively.
